For this assay, the target named is Signal transducer and activator of transcription 3 (Homo sapiens, UniProt P40763). The experiment in a line: Inhibition of STAT3 by Western blotting. The essentials:
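Phosphotyrosine Stat3 levels in treated cells, tested up to 10 µM. Cells washed in ice-cold PBS, lysed in SDS sample buffer, equal protein run on SDS-PAGE and transferred to PVDF. Blots blocked in 5% nonfat milk/TBST, then phospho-Stat3 and β-tubulin antibodies at 4 °C overnight, secondary 2 h room temperature, ECL detection. IC50 derived.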
On the technique in general: A western blot detects proteins with antibodies after separation by electrophoresis.

Sequence of Signal transducer and activator of transcription 3 (P40763 whole entry): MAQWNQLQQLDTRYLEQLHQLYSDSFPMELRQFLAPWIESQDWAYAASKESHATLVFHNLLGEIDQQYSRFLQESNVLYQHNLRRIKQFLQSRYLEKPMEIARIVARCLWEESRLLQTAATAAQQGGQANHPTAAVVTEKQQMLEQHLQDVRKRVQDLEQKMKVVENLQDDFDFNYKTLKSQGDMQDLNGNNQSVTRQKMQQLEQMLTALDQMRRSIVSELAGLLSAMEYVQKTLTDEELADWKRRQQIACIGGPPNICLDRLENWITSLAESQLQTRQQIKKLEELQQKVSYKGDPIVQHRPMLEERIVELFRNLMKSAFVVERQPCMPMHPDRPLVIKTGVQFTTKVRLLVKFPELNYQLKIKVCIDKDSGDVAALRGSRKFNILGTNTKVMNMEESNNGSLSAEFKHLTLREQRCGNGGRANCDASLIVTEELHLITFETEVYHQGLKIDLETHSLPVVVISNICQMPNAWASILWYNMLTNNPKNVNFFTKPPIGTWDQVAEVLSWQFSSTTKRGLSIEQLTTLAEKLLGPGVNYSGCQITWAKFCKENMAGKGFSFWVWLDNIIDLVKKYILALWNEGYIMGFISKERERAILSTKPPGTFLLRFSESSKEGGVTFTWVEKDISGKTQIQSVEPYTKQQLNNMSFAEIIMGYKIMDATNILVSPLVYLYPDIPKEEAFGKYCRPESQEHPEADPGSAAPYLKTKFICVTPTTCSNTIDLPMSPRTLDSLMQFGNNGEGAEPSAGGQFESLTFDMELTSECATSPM

The compound `CC(=O)OC(C)(C)/C=C/C(=O)[C@](C)(O)[C@H]1[C@H](O)C[C@@]2(C)[C@@H]3CC=C4[C@H](C[C@H](O)C(=O)C4(C)C)[C@]3(C)C(=O)C[C@]12C` [CUCURBITACIN B] had a half-inhibitory concentration (IC50) of 3000 nM. In other words, the single-digit micromolar range.

One may read the IC50 as the concentration that gives 50% inhibition. Lower therefore signals higher potency.

(Values after BindingDB's records for doi:10.1021/np800692t (Chinese Academy of Sciences, 2010).)
